Screening data as filed in PubChem.
PRMT1 FP inh = inhibitors of human PRMT1; Q99873; recombinant PRMT1, activity-based probe fluorescence polarization; inhibition, % at 2.79 µM; 370,000 compounds, 1.3% hits; AID 652257;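 active = inhibition above about 21% made by adding two undisclosed values, limit read from the data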
Target sequence (Q99873 whole entry, looked up): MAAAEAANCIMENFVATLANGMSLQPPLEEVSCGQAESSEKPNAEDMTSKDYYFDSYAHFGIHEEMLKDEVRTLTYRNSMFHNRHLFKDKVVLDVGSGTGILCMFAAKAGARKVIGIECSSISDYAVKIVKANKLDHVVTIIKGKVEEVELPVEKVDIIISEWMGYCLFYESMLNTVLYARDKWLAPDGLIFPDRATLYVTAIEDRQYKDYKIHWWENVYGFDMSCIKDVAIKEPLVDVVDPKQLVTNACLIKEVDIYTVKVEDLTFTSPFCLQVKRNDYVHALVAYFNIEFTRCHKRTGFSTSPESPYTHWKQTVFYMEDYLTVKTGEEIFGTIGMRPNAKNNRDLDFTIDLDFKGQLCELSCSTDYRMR
APOBEC3G inh = inhibitors of human APOBEC3G DNA deaminase. AID 493012. Q9HC16. 330,000 compounds, 0.28% hits. inhibition, % at 20 µM. recombinant A3G, ssDNA deamination FAM/TAMRA fluorescence;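 active = inhibition of at least 40% at 20 µM, with no more than 30% in the related APOBEC3A deaminase screen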;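 also: plate controls were DMSO wells with A3G for no effect and wells lacking A3G enzyme for full effect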
HCV core dimer = blocks dimerization of HCV core protein | inhibition, % at 5 µM | 300,000 compounds, 0.33% hits | TR-FRET GST/Flag-core106 dimerization, 1536-well;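 active = inhibition above the mean of all tested compounds plus 3 SD, set per screening campaign, cut at about 45% in these data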
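Material: GST/Flag-tagged HCV core106 proteins. Incubation: 4 h, 22.5 °C incubation. Read-out basis: inhibition (%) from 671 over 617 nm ratio. Measured by: TR-FRET, excitation 340 nm, emission 617 and 671 nm.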
HCV NS3 hel inh = blocks Hepatitis C virus NS3 helicase unwinding; NS3 helicase DNA unwinding, Cy5 molecular beacon fluorescence; inhibition, % at 10.9 µM; 290,000 compounds, 0.56% hits; AID 1800;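 active = inhibition above the mean of all tested compounds plus 3 SD, set per campaign, cut at about 35% in these data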;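 also: 0% = DMSO wells and 100% = thioflavine S control wells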
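Test system: hepatitis C virus NS3 helicase domain fragment enzyme. Also added: annealed dual-labelled DNA beacon duplex, ATP-started. Timing: 60 min unwinding reaction at 25 °C after ATP addition. Technique: Cy5 fluorescence. Measure: % inhibition of unwinding.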
ABHD5 PLIN5 PPI = ABHD5-PLIN5 protein interaction inhibition. Split G. princeps luciferase complementation, luminescence, 4 h. AID 602281. inhibition, % at 4 µM. 360,000 compounds, 0.78% hits. Q00G26+Q8WTS1;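 active = inhibition above the mean inhibition across every tested compound plus 3 SD, cut at about 22% in these data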;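 also: 0% = DMSO only wells and the 100% control is not disclosed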
A3A deaminase = blocks human APOBEC3A ssDNA deamination; P31941; recombinant A3A, FAM/TAMRA ssDNA deamination fluorescence; inhibition, % at 20 µM; 330,000 compounds, 0.41% hits; AID 493011;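 active = at least 40% inhibition at 20 µM here, with at most 30% in a related deaminase screen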;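 also: plate controls were A3A with DMSO for no effect and wells lacking A3A enzyme for full effect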
Target sequence (P31941 whole entry, looked up): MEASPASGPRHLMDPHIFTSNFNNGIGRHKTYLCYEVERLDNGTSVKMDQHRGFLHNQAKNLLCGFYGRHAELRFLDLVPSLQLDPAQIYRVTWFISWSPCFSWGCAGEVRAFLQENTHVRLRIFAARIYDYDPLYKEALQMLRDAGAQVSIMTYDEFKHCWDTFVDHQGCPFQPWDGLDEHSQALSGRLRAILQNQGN
NS3 hel confirm = confirmation of Hepatitis C virus NS3 helicase inhibitors; shares compounds with HCV NS3 hel inh; NS3 helicase DNA unwinding, Cy5 molecular beacon fluorescence; inhibition, % at 10.9 µM; 1,600 compounds, 31% hits;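 active = inhibition above the mean of all tested compounds plus 3 SD, cutoff set per campaign, cut at about 36% in these data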
FID counter trip = intercalator displacement, NS3 helicase counter-screen; AID 1945; inhibition, % at 7.9 µM; DNA fluorescent intercalator displacement, fluorescence; shares compounds with HCV NS3 hel inh; 1,600 compounds, 4% hits; in the data active = inhibition above about 37%;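 also: 0% = vehicle and 100% = reference compound; higher means more displacement of ethidium bromide from the DNA hairpin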
DNA FID DR = DNA intercalator displacement in dose response; shares compounds with HCV NS3 hel inh; fluorescent intercalator displacement from DNA, fluorescence; IC50, µM; 120 tested, under 10 active; call rule not given here
The depositor's hits bear a star; i = inactive; / = no result given. Only some compounds are listed: those with a hit (about 2.9% of all), similar ones and a draw of the others.

SMILES	PRMT1 FP inh	APOBEC3G inh	HCV core dimer	HCV NS3 hel inh	ABHD5 PLIN5 PPI	A3A deaminase	NS3 hel confirm	FID counter trip	others
N#C/C(=C/c1ccc(O)c(O)c1)C(=O)NCc1ccc(Cl)cc1	11.2	9.8	-6.5	4.7	8.7	-5.6	/	/
CC1CC(OCC(O)CN2CCN(Cc3ccccc3)CC2)CC(C)(C)C1 (stereo not drawn)	-1.9	-1.5	-6.8	-20.4	10.4	0.4	/	/
COc1ccccc1NC(=O)c1cc2cc(Br)ccc2cc1O	1.2	/	23.3	12.9	-15.7	/	87.3*	29.6	DNA FID DR=i
COc1ccccc1C(NC(C)=O)c1cc(Cl)c2cccnc2c1O (stereo not drawn)	-3.1	-9.0	8.3	40.3*	-6.2	-3.9	-8.0	-4.0
COc1ccc(/C=N/Nc2ncnc3c2[nH]c2ccccc23)c(OC)c1OC	-0.5	-1.2	3.8	15.2	-3.0	0.4	/	/
CC(=O)Nc1cccc(Oc2ncnc3scc(-c4ccccc4)c23)c1	-0.6	-2.5	0.5	-8.1	3.4	-0.5	/	/
COc1ccc(N2C(=O)CC(N3CCN(c4ccc(S(=O)(=O)N5CCCC5)cc4)CC3)C2=O)cc1 (stereo not drawn)	0.7	-3.6	-2.2	-11.1	4.8	-0.5	/	/
Cc1nc(Nc2ccc(S(N)(=O)=O)cc2)oc1C	-1.6	-8.1	-0.2	81.0*	5.7	-5.8	-12.5	0.8
CC(C)Nc1ccc(Cl)cc1[N+](=O)[O-]	/	-4.1	-4.1	41.0*	/	-0.3	-12.2	1.0
CC(C)(C)NC(=O)C(c1ccncc1)n1c(=O)c(-c2ccccc2)nc2ccccc21 (stereo not drawn)	1.5	/	/	/	10.2	/	/	/
Cn1c(SCC(=O)N2CCOCC2)nnc1-c1cccc(NC(=O)c2ccccc2F)c1	-1.1	-2.0	1.6	21.5	-1.3	27.6	/	/
O=C(Cn1c(=O)oc2ccccc21)Nc1nc(-c2ccccc2)cs1	-2.8	2.6	-6.7	-11.0	1.4	1.5	/	/
CC(=O)N=Cc1c(C)c(C#N)c(=O)n(C)c1O	11.4	-2.6	3.5	-3.1	-7.0	-1.1	/	/
CC(=O)c1ccc2c(c1)C1C=CCC1C(C(=O)O)N2 (stereo not drawn)	70.6*	85.3	/	50.6*	3.7	98.1	90.5*	0.9
COC(=O)c1ccc(OC(C)C(=O)c2ccc(C)cc2)cc1 (stereo not drawn)	1.0	-10.6	6.6	37.1*	-5.0	-3.4	-8.3	-15.7
COc1cc(C2C(C(=O)c3ccc(C)o3)=C(O)C(=O)N2c2cc(C)on2)ccc1OCc1ccccc1 (stereo not drawn)	3.4	-6.8	13.3	84.5*	-11.7	-5.6	187.7*	-26.3	DNA FID DR=>79.4
CC(CC(=O)NC1CCCCC1)S(=O)(=O)c1ccc2c(c1)NC(=O)CO2 (stereo not drawn)	1.1	-7.5	-10.3	37.6*	-6.9	0.8	-19.8	-2.1
CCOC(=O)NC1(NC2CCCCC2)Oc2ccccc2O1	19.3	-2.4	-5.5	37.8*	2.5	1.0	-13.6	-4.3
O=C(NCCN1CCOCC1)c1ccc(/C=C2\Sc3ccccc3N(Cc3ccccc3F)C2=O)cc1	0.7	-0.6	-2.4	-92.9	8.4	1.9	/	/
COc1ccc(NC(=O)N2C[C@H]3CON(C)[C@H]3C[C@H]2c2ccc(N3CCCCC3)cc2)cc1	9.7	/	/	/	-5.0	/	/	/
CN1CCN(C(=O)Nc2ccc3c(c2)N(C)C(=O)c2ccccc2S3)CC1	-8.2	-3.7	0.9	-1.9	-11.3	0.1	/	/
Cn1c(=O)[nH]c(=O)c2c1[nH]c(=S)n2CCCc1ccccc1	1.8	-6.5	/	21.4	-13.4	-2.0	/	/
CCCCCOc1ccc(C2C(C(=O)c3ccc(C)o3)=C(O)C(=O)N2c2cc(C)on2)cc1 (stereo not drawn)	3.0	-6.3	13.6	62.6*	-25.7	-3.6	162.1*	-38.8	DNA FID DR=>79.4
O=[N+]([O-])c1cc2oc3c(c2c(C=NCc2ccccc2)c1O)CCCC3	7.8	-0.6	16.7	51.1*	6.2	8.7	74.6*	69.2*
C/C=C\C=C/C(=O)Nc1cccc(C2=NOC3(C2)C[C@@H](C(N)=O)N(C(=O)/C=C/C=C\C)C3)c1 (stereo partly drawn)	/	37.1	39.3	/	17.4	15.9	/	/
SMILES	PRMT1 FP inh	APOBEC3G inh	HCV core dimer	HCV NS3 hel inh	ABHD5 PLIN5 PPI	A3A deaminase	NS3 hel confirm	FID counter trip	others
Cc1oc2c(c(C)cc3oc(=O)c(CC(=O)N[C@@H](CC(C)C)C(=O)O)c(C)c32)c1C	-1.7	-3.9	/	47.3*	-2.9	-0.7	24.1	-35.0
COc1ccc(C2/C(=C(\O)c3ccc4c(c3)OCCO4)C(=O)C(=O)N2c2nc(C)c(C(C)=O)s2)cc1 (stereo not drawn)	3.5	-2.2	0.1	37.6*	2.1	-5.7	64.5*	-11.3	DNA FID DR=>79.4
CC[C@]12c3[nH]c4ccc(OC)cc4c3CCN1C(=O)C(CC(=O)NCc1ccc(OC)c(OC)c1)C[C@@H]2C(=O)N1CCN(C(=O)C2CC2)CC1 (stereo partly drawn)	1.8	0.1	/	/	6.6	0.3	/	/
COC(=O)C1=C(C)N(Cc2cccc(C(F)(F)F)c2)C(=NCC2CC2)NC1c1cccc(C(F)(F)F)c1 (stereo not drawn)	-5.1	/	/	/	/	/	/	/
CC(C)(C)[C@H]1CCC(=O)N([C@H](CSc2ccccc2)Cc2ccccc2)CC1	-3.0	16.5	-1.6	-16.4	-8.0	0.4	/	/
O=C(O)COc1ccccc1C(Nc1cccnc1)c1cc(Cl)c2cccnc2c1O (stereo not drawn)	/	-5.1	/	37.1*	25.9*	7.8	69.2*	80.7*
O=C1OC(c2ccccc2)c2ccccc21 (stereo not drawn)	0.0	1.7	-6.6	-4.7	2.5	1.3	/	/
CC[C@@H](C)[C@H](NC(=O)Cc1c(C)c2cc3c(C)c(C)oc3c(C)c2oc1=O)C(=O)O	-1.3	0.6	4.8	49.3*	6.1	5.3	74.7*	9.2
C=CCN1C(=O)c2cccc3c(N4CCCCC4)ccc(c23)C1=O	17.0	-18.5	7.8	-2.9	-6.7	-3.0	/	/
COc1ccc(-n2c(SCC(=O)Nc3ccc(C(=O)O)cc3)nnc2-c2cccs2)cc1	1.1	3.2	5.2	63.5*	0.3	9.7	-4.8	-24.4
COC(=O)[C@]12C[C@H](CC(=O)NCCCCc3ccccc3)C(=O)N(Cc3ccccc3)C1=C[C@H](C(C)C)O[C@@H]2C1CC1	-1.2	/	/	/	/	/	/	/
O=C(Nc1cc(-c2ccccc2)sc1C(=O)O)c1cccc(F)c1	0.9	-8.2	/	38.7*	-1.7	-7.2	45.6*	18.4
CC(C)(C)c1ccc(-c2nnc(SCC(=O)Nc3cccc4ccccc34)n2Cc2ccco2)cc1	-1.4	/	/	/	/	/	/	/
Cc1ccc(C(=O)C2=C(O)C(=O)N(Cc3ccco3)C2c2ccc(N(C)C)cc2)o1 (stereo not drawn)	3.2	-6.5	-3.7	97.8*	-3.6	-3.2	8.2	-6.0
COc1ccc(NC(=O)CSc2nnc(NC(=O)C3CCC3)s2)c(OC)c1	2.7	-11.7	8.3	-2.6	2.7	-1.7	/	/
Cc1nn(-c2ccccc2)c(C)c1NC(=O)COC(=O)c1ccccc1	-1.1	-3.1	/	/	-0.8	19.7	/	/
